Laboratory results from the EternaBench riboswitch data.

System: MS2 coat protein
Assay: apparent Kd, MS2 coat protein; higher = weaker binding; RNA-MaP array; FMN 200 µM where present
Outline: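 The apparent Kd is reported as the median of filtered per-cluster binding-curve fits. To get these curves, designs transcribed by stalled E. coli RNA polymerase on Illumina sequencing-chip clusters were titrated with SNAP-549-labelled MS2 coat protein from 0.7 or 1.5 nM, doubling to 3 µM. Titrations were run without and then with constant ligand in 100 mM Tris-HCl pH 7.5, 80 mM KCl, 4 mM MgCl2, BSA, DTT, yeast tRNA and Tween-20, and green signal was normalised to red-channel RNA signal and control-cluster median Fmax.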

[1] = designed as: OFF switch for flavin mononucleotide, no ligand
[2] = ligand present: flavin mononucleotide, designed as: OFF switch for flavin mononucleotide
[3] = designed as: ON switch for flavin mononucleotide, no ligand
[4] = ligand present: flavin mononucleotide, designed as: ON switch for flavin mononucleotide

AGAAUUGUAGGAUAUACAUGAGGAUCACCCAUGUGGGAGGUGGAGCAUACAAGACGAGGUAGAAGGACAACGAC
apparent Kd [1]: 92.3 nM | apparent Kd [2]: 91.9 nM

AGGAUGUUAGGAUAUCGGAUAUGCUGGAGGAGGUGGAUUUACGAGAAGGAACAUGAGGAUCACCCAUGUUGGAG
apparent Kd [1]: 22.5 nM | apparent Kd [2]: 25.1 nM

ACAAGAUCAGGAUAUACAUGAGGAUCACCCAUGUUUAUCCAAAAGGGACUUUCUUUAUGUAGAAGGGAUCUUGU
apparent Kd [1]: 16.8 nM | apparent Kd [2]: 32.3 nM

AGUUAAUAUCGAGGAUAUCCUCAUAUACAUGAGGAUCACCCAUGUAAACAUGGAGAAGGCGAUAUUAACAGCAUGUUACAUGCA
apparent Kd [3]: 377 nM | apparent Kd [4]: 21.9 nM

AAUAACAGAGGAUAUACUGUUUUAUGUGUUUGUUAUUUUGAACAUGAGGAUCACCCAUGUAGAAGGCUGAUUGA
apparent Kd [1]: 50 nM | apparent Kd [2]: 44.9 nM

AUAUGAUAGAUAGGAUAUACAUUGGAUUUAUAAGUAGAAGGAUCAAGUGGGAAUUAUACAUGAGGAUCACCCAUGUUUUUGGAU
apparent Kd [3]: 63.9 nM | apparent Kd [4]: 43.9 nM

UUAAAGGCAGGAUAUACAUUUUUUUUAUUAUCCUCAUUAUUACAUGAGGAUCACCCAUGUAGAAGGGCCAAAUU
apparent Kd [1]: 81.7 nM | apparent Kd [2]: 54.1 nM

UGAGCAACAGGAUAUAUGUGGCGUCCGUGAGGACGAAGGUUACAUGAGGAUCACCCAUGUAGAAGGGUUGUUCU
apparent Kd [1]: 169 nM | apparent Kd [2]: 366 nM

GGUUGGCGAGGAUAUACAUGAGGAUCACCCAUGUGAGAGAUACUAGUGAGGUCGAUUGGUAGAAGGCGCUGACA
apparent Kd [1]: 108 nM | apparent Kd [2]: 58.6 nM

AUUGUAUAGGAAGGAUAUAGAAUAUUAUUUUAACAUGAGGAUCACCCAUGUAACCUUAUGUGUAGCUAGAAGGUCCGUUUAUUA
apparent Kd [1]: 110 nM | apparent Kd [2]: 162 nM

CUGAUGUGAGGAUAUCUAAAAGAAACUGGGCAAAUACCCAGAGAGAAGGCACAUGAGGAUCACCCAUGUAACGA
apparent Kd [1]: 21.3 nM | apparent Kd [2]: 86.8 nM

GGGCUCGGAGGAUAUACAAUGGGCCCGGGAAACCGGGCCCUACAUGAGGAUCACCCAUGUAGAAGGUCGGGCUC
apparent Kd [1]: 16.4 nM | apparent Kd [2]: 24.8 nM

GUGUACGGAGGAUAUAUGUGGGCAGCAUACGCUGCAGCUUCACAUGAGGAUCACCCAUGUAGAAGGCUGUGCAC
apparent Kd [1]: 23.2 nM | apparent Kd [2]: 131 nM

GCCUCAUAGUAGAAGGGACUUCGGCUGUUAAGCAUCAUCUCCAUUUCACAUGAGGAUCACCCAUGUCAGGAUAUACUAAGAGGC
apparent Kd [1]: 10.3 nM | apparent Kd [2]: 24.9 nM

CUGGAUGUCGAGGAUAUGCACCGGCUCGCUGACGCAGAAGGCGACACAUGAGGAUCACCCAUGUCGGUUCGCGA
apparent Kd [1]: 18.6 nM | apparent Kd [2]: 42 nM

AUAAAGUGAGGAUAUGUAAAAAUAACGAAAGUUAUAAAUAAACAGAAGGCACAUGAGGAUCACCCAUGUCCAAU
apparent Kd [1]: 26.8 nM | apparent Kd [2]: 43.1 nM

AGUUUGUGAGGAUAUCCAAUAUAUGACAUGAGGAUCACCCAUGUUUCCACUCGUACCUCCGGAGAAGGCACUGCGA
apparent Kd [1]: 21.5 nM | apparent Kd [2]: 22.9 nM

GCGAAGAACGAGAAGGCCACAACAUGAGGAUCACCCAUGUCGUGGAGUAUUGGAGGAUAUCGUUAGGCGUCUCAUGAGGACAUA
apparent Kd [1]: 5.92 nM | apparent Kd [2]: 5.66 nM

GUAAAGUGAGGAUAUGGUAAUUUAAUUAUUAAUUAAUUAAUCCAGAAGGCACAUGAGGAUCACCCAUGUAAAGG
apparent Kd [1]: 39.6 nM | apparent Kd [2]: 74.6 nM

UGGUACUAGGGAGGAUAUGGGAAGAUACAUGAGGAUCACCCAUGUUUAAGAAUGCCGAGAGGCAACUAGAAGGCCAUAGUACCU
apparent Kd [3]: 405 nM | apparent Kd [4]: 22 nM

UGGUGAAAUGUAGGAUAUGGAAAUAAAUUUUAACCAGAAGGACAUGAGGAUCACCCAUGUGAUAGAGAAUUAAUAAUAGCUCCU
apparent Kd [1]: 26.9 nM | apparent Kd [2]: 31.3 nM

GUAGCUACUAUUAUACAUGAGGAUCACCCAUGUUACAUGUGUAAGGAUAUUGAAGUUAUUAUUAUCAAGAAGGUACUAUGCUAC
apparent Kd [3]: 16.2 nM | apparent Kd [4]: 9.54 nM

UGCCACCGGGAGAAGGGCAUACGUGAGGUCCUACAUAGUCACAUGAGGAUCACCCAUGUAGAAAUGCAGGAUAUCUCGUAGCAG
apparent Kd [1]: 6.93 nM | apparent Kd [2]: 13.4 nM

AUUUAGUGCGAGAAGGCGUGGUCACAUGAGGAUCACCCAUGUCAGUACACGAGGAUAUCGAUUCGCUAUGUAAACAUAUGCGAC
apparent Kd [3]: 66.8 nM | apparent Kd [4]: 6.62 nM

AUCAUGUCAGGAUAUGUGACAUGGAUCUUCGGAUCAAGAUCACAGAAGGGACAUGAGGAUCACCCAUGUCGAUC
apparent Kd [1]: 98.8 nM | apparent Kd [2]: 53.4 nM

GCCGGUUCCCUAGGAUAUGUACAUGAGGAUCACCCAUGUGCCUCUAGAGCCGGAACAGGGCAUGUACAGAAGGAGGGUCGACCC
apparent Kd [2]: 8.03 nM

CGUACUGAAGUGAGGAUAUUGUCUCGGAUACGAAACAAGAAGGCACAUGAGGAUCACCCAUGUAAACAGUACGA
apparent Kd [1]: 17.5 nM | apparent Kd [2]: 14.2 nM

GUGGUUGUCGUAGGAUAUGUAGGAUAUUCCUACAUGAGGAUCACCCAUGUUCGCAUGGAAGAAGGACGGAAGGACGAUGACCAA
apparent Kd [3]: 306 nM | apparent Kd [4]: 125 nM

CUGAGUAGUCAGGAUAUGCUGUACAAAAGUACAGCAGAAGGGAUUACAUGAGGAUCACCCAUGUUUUCUUCAUG
apparent Kd [1]: 56.1 nM | apparent Kd [2]: 137 nM

GGAUCAUAUGUUAGGAUAUGCUGGACCUUGGUUCAGCAGAAGGGACAUGAGGAUCACCCAUGUCAUGUCGAUCC
apparent Kd [1]: 21 nM | apparent Kd [2]: 22.3 nM

CACAAAUGGCAGAAGGGACGGACGAUAGUGUAGUCAGGAUAUGCAAAUAGGUAUGGACAUGAGGAUCACCCAUGUCCGUCCUUU
apparent Kd [4]: 5.27 nM

AACCAACAUGAGGAUCACCCAUGUCAACCCAAGGCAGGAUAUGCGAGAAUAACAAUGGGAGCAGAAGGGCCGACCU
apparent Kd [3]: 110 nM | apparent Kd [4]: 54.9 nM

GUAGCAUACCAAGGAUAUUCAGGGCUUGGAUAGACAUGAGGAUCACCCAUGUGGCGAAAGUCUAGGGAGAAGGUGGUAUGCUAC
apparent Kd [3]: 16 nM | apparent Kd [4]: 13.8 nM

CAGGAUAGAGGAUAUACAUAGAUACAGAUUCAUAUAAUCCUACAUGAGGAUCACCCAUGUAGAAGGCUAUCCUG
apparent Kd [1]: 15 nM | apparent Kd [2]: 46.4 nM

AUAUCCUAGAUAGGAUAUACUGAGGUUGAAUGGGUAGAAGGAUCGUUAGGGAAGACUACAUGAGGAUCACCCAUGUUGUGUAUU
apparent Kd [3]: 218 nM | apparent Kd [4]: 182 nM

UUGGACGUCGUAGGAUAUGUAGGAUAUUCCUACAUGAGGAUCACCCAUGUUGAGAUGGAAGAAGGACAGAAGGACGAUGUCCAU
apparent Kd [3]: 25.3 nM | apparent Kd [4]: 4.05 nM

GAUAUUUUUUGAGGAUAUUCAUACACUGUAUACGGAGAAGGCAAACAAUCAUGAGGACAUGAGGAUCACCCAUGUUGUGACCAU
apparent Kd [3]: 19.5 nM | apparent Kd [4]: 13.5 nM
